pIC50: −log10 of the molar value. Active and inactive are the calls of the source. The calls are words filed in the database; no cut-off is given here.
Assays:
Homo sapiens = species on record: Homo sapiens; test: Antimigraine activity in migraine patients relative to placebo treated control; type: functional
[1] = target: Nitric oxide synthase, inducible (Homo sapiens, UniProt P35228); test: Inhibition of human recombinant iNOS expressed in Sf9 cells assessed as inhibition of conversion of [3H]-L-arginine to [3H]-L-citrulline after 45 mins by liquid scintillation counting
Summary of the method: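 Recombinant human iNOS from baculovirus-infected Sf9 cells in 100 mM HEPES pH 7.4 with 1 mM CaCl2, 1 mM EDTA, 1 mM DTT, 1 μM FMN, 1 μM FAD, 10 μM BH4, 120 μM NADPH and 100 nM CaM. Compound preincubated 15 min at RT, then 45 min at 37 °C. [3H]-citrulline from [3H]-L-arginine separated on Dowex and counted by scintillation. Duplicates.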

[2] = target: Nitric oxide sythases; iNOS & nNOS (Homo sapiens) (UniProt P29475+P35228); test: Selectivity ratio of IC50 for human recombinant iNOS to IC50 for human recombinant nNOS
Summary of the method: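 Recombinant human nNOS and iNOS were expressed in baculovirus-infected Sf9 cells, and the assay measured [³H]-L-arginine to [³H]-L-citrulline conversion. nNOS buffer: 40 mM HEPES pH 7.4 with CaCl₂, MgCl₂, BSA, 1 mM NADPH and 1.2 μM CaM. iNOS buffer: 100 mM HEPES pH 7.4 with 120 μM NADPH and 100 nM CaM. Compound was preincubated 15 min at RT, then reacted 45 min at 37 °C. Citrulline was separated on DOWEX and counted by scintillation, in duplicate. The ratio is IC50 iNOS/IC50 nNOS.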

Cytochrome P450 1A2 = target: T1, Cytochrome P450 1A2 (Homo sapiens, UniProt P05177); test: Inhibition of CYP1A2 using CEC as substrate; type: ADME
T1 sequence (P05177 whole entry): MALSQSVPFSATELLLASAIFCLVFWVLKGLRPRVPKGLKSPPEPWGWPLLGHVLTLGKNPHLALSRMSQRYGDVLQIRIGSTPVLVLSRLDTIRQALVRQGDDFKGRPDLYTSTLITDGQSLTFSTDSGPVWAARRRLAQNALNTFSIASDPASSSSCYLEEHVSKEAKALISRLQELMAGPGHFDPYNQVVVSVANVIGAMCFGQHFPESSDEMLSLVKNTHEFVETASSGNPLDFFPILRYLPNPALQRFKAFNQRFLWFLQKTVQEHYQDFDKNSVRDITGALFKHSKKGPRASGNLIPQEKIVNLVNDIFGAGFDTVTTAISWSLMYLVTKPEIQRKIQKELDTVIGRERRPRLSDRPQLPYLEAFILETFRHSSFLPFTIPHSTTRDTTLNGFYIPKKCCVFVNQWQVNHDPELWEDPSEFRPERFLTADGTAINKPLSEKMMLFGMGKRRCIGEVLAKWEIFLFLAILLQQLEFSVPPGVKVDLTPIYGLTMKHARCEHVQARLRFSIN
Summary of the method: (§1)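 Insect-cell microsomes expressing single human CYP isozymes, incubated at 37 °C with an NADPH regenerating system (NADP+, glucose-6-phosphate, G6P dehydrogenase, MgCl2) and an isozyme-specific fluorogenic substrate. Formation of the fluorescent metabolite was measured with and without test compound across 0.0457–100 μM. An enzyme-selective inhibitor served as positive control. Duplicate determinations, IC50 reported.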

Cytochrome P450 2C9 = Cytochrome P450 2C9 (Homo sapiens, UniProt P11712); test: Inhibition of CYP2C9 using MFC as substrate; type: ADME; summary of the method: as §1
Cytochrome P450 2C19 = Cytochrome P450 2C19 (Homo sapiens, UniProt P33261); test: Inhibition of CYP2C19 using CEC as substrate; type: ADME; summary of the method: as §1
Cytochrome P450 2D6 = Cytochrome P450 2D6 (Homo sapiens, UniProt P10635); test: Inhibition of CYP2D6 using AMMC as substrate; type: ADME; summary of the method: as §1
Cytochrome P450 3A4 [3] = target: T2, Cytochrome P450 3A4 (Homo sapiens, UniProt P08684); test: Inhibition of CYP3A4 using BFC as substrate; type: ADME; summary of the method: as §1
Cytochrome P450 3A4 [4] = target: T2, Cytochrome P450 3A4; test: Inhibition of CYP3A4 using BQ as substrate; type: ADME; summary of the method: as §1
Nitric oxide synthase 3 = target: T3, Nitric oxide synthase 3 (Homo sapiens, UniProt P29474); test: Inhibition of human recombinant eNOS expressed in Sf9 cells assessed as inhibition of conversion of [3H]-L-arginine to [3H]-L-citrulline after 45 mins by liquid scintillation counting
T3 sequence (P29474 whole entry): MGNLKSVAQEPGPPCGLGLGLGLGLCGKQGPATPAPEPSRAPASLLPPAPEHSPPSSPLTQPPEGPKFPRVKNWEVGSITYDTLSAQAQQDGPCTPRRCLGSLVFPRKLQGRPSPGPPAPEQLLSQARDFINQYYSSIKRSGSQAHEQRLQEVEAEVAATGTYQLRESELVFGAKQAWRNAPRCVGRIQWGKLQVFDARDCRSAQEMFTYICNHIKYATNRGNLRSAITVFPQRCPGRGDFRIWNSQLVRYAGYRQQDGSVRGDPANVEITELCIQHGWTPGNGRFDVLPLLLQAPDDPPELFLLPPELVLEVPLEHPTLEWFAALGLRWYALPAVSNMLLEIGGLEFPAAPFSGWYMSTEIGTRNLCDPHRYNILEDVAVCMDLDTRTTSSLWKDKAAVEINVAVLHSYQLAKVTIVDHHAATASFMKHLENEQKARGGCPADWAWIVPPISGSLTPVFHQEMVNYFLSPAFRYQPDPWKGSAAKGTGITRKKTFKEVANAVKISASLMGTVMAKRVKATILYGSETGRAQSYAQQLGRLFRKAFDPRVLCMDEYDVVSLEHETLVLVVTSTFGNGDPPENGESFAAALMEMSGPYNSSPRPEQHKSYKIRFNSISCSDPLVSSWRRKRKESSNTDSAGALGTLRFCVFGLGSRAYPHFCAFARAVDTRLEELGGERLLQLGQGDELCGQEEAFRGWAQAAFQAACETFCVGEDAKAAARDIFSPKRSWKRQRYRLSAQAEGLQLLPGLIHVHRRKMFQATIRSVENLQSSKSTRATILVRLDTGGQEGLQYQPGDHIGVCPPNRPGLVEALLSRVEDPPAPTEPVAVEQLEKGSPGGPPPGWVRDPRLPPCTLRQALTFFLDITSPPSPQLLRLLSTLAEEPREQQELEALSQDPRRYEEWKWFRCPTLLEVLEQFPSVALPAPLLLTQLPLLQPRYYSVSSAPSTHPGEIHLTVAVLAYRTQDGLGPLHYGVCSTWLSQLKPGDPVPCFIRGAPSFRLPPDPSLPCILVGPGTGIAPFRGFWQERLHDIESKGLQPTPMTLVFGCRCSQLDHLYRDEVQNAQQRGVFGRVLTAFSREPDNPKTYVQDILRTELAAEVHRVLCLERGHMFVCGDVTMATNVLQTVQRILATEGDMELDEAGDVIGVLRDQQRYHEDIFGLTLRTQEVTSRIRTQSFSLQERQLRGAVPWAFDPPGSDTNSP
Summary of the method: (§2)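 Recombinant human eNOS or nNOS from baculovirus-infected Sf9 cells in 40 mM HEPES pH 7.4 with 2.4 mM CaCl2, 1 mM MgCl2, 1 mg/mL BSA, 1 mM EDTA, 1 mM DTT, 1 μM FMN, 1 μM FAD, 10 μM BH4, 1 mM NADPH and 1.2 μM CaM. Compound preincubated 15 min at RT, then [3H]-L-arginine conversion ran 45 min at 37 °C. Stopped with pH 5.5 HEPES/EGTA/EDTA buffer. [3H]-citrulline separated on Dowex and counted by scintillation. Duplicates.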

Nitric oxide synthase 1 = Nitric oxide synthase 1 (Homo sapiens, UniProt P29475); test: Inhibition of human recombinant nNOS expressed in Sf9 cells assessed as inhibition of conversion of [3H]-L-arginine to [3H]-L-citrulline after 45 mins by liquid scintillation counting; summary of the method: as §2
Gerbillinae = test: Neuroprotective activity in gerbil cerebral ischemia model; type: functional
Rattus norvegicus [5] = test: Analgesic activity in ip dosed rat spinal nerve ligation model assessed as reversal of thermal hyperalgesia measured after 60 to 120 mins; type: functional, organism-based
Summary of the method: (§3)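 Rat Chung model: L5 and L6 spinal nerves tightly ligated with 4-0 silk distal to the DRG under halothane anaesthesia, animals recovered in individual cages. Single intraperitoneal dose, 10 or 60 mg/kg. Read-out was paw withdrawal latency to radiant heat, expressed as percent reversal of thermal hyperalgesia over time after dosing.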

Rattus norvegicus [6] = test: Analgesic activity in rat SNL model assessed as reversal of thermal hyperalgesia at 60 mg/kg, ip administered as single dose measured at 90 mins; type: functional; conditions: route intraperitoneal; summary of the method: as §3
[7] = target: T4, Nitric oxide synthase 3 (Homo sapiens) (UniProt P29474); test: Inhibition of eNOS in human arteries precontracted with U46619 assessed as inhibition of acteylcholine-induced vasorelaxation at 1 to 100 uM after 50 mins
T4 sequence (whole entry): T3 sequence (P29474 whole entry)
Summary of the method: (§4)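 Human resistance artery rings of about 2 mm from surgical explants, wire-mounted in myograph baths of Krebs-bicarbonate PSS gassed with 95% O2/5% CO2 at 37 °C. Rings equilibrated at least 30 min with washes every 15 min, then standardised. Isometric tension recorded during ACh relaxation (10^-10 to 10^-5 M).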

[8] = target: T4, Nitric oxide synthase 3 (Homo sapiens); test: Inhibition of eNOS in human arteries precontracted with U46619 assessed as inhibition of acteylcholine-induced vasorelaxation at 1 to 100 uM after 50 mins in the presence of 1 mM L-arginine; summary of the method: as §4
[9] = target: T4, Nitric oxide synthase 3 (Homo sapiens); test: Inhibition of eNOS in human arteries precontracted with U46619 assessed as inhibition of acteylcholine-induced vasorelaxation after 50 mins; summary of the method: as §4
[10] = target: T4, Nitric oxide synthase 3 (Homo sapiens); test: Inhibition of eNOS in human arteries precontracted with U46619 assessed as inhibition of acteylcholine-induced vasorelaxation at 100 uM after 50 mins in the presence of 1 mM L-arginine; summary of the method: as §4

Nitric oxide synthase, inducible, sequence (P35228 whole entry): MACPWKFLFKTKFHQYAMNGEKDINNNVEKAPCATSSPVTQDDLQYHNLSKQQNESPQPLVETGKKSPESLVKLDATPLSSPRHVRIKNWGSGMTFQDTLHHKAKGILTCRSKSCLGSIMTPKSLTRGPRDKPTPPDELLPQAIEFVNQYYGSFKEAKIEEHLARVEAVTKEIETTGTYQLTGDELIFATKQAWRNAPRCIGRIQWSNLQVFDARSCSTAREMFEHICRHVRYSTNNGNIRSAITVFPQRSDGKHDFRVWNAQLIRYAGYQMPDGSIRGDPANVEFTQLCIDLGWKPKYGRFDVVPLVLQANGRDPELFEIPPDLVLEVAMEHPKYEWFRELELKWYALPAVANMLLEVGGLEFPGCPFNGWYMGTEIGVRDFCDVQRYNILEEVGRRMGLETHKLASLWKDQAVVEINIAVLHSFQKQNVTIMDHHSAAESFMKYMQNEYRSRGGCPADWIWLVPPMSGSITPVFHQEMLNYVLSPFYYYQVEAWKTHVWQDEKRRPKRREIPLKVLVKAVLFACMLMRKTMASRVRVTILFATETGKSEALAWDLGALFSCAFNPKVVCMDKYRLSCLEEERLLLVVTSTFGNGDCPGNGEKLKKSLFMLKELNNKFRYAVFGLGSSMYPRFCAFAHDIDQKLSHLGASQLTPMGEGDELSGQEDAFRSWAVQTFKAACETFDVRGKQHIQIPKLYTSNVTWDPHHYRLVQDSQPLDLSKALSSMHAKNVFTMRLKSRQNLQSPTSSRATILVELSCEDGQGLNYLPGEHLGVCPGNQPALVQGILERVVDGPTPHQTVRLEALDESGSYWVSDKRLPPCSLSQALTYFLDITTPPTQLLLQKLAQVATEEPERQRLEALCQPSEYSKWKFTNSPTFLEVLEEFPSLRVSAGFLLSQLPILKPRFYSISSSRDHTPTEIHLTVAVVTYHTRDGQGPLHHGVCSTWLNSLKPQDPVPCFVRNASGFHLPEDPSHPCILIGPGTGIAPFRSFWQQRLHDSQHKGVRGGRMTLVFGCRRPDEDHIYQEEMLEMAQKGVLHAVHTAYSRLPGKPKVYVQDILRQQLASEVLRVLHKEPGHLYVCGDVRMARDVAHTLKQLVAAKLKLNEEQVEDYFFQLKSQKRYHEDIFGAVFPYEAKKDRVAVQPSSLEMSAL
Nitric oxide sythases; iNOS & nNOS (Homo sapiens), sequence (P29475 whole entry, looked up): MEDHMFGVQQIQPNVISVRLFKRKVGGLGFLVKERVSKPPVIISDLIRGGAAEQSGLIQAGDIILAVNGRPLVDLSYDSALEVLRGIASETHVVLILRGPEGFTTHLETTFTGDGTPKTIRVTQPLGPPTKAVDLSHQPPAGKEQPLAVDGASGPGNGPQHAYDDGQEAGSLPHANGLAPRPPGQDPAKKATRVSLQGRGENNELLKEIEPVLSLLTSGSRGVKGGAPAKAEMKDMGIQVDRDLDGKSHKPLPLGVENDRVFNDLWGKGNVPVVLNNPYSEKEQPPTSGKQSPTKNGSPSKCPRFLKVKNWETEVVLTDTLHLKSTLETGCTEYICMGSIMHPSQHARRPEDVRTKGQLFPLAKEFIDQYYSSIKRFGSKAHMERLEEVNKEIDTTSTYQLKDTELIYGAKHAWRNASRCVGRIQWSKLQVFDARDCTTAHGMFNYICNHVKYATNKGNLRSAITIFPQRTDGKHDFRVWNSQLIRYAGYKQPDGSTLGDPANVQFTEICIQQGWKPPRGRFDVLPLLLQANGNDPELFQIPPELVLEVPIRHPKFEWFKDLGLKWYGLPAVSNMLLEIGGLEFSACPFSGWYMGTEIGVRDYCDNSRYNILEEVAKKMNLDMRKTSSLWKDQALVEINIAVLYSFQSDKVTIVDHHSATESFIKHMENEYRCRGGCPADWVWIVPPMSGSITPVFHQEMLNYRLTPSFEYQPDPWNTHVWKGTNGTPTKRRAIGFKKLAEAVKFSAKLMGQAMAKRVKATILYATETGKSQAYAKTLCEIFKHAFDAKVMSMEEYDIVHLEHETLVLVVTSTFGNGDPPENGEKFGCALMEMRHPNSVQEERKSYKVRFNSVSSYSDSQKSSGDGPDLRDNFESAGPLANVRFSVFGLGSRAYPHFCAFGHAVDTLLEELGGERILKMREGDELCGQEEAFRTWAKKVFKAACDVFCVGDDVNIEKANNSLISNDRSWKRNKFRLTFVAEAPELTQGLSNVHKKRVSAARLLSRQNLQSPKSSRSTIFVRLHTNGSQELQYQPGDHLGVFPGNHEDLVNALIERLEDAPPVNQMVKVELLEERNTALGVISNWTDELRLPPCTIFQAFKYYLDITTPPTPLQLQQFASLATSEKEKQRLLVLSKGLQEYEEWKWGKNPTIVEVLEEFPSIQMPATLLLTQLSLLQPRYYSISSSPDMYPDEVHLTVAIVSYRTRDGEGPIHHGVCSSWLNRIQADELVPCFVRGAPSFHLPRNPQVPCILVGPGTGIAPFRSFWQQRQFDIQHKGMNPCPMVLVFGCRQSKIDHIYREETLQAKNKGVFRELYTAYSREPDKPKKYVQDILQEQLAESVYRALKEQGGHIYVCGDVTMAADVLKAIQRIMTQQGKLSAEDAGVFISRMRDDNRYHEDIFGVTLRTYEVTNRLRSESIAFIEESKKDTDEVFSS
Nitric oxide sythases; iNOS & nNOS (Homo sapiens), sequence (P35228 whole entry, looked up): as the sequence (P35228 whole entry) above
Nitric oxide synthase 1, sequence (P29475 whole entry): as the sequence (P29475 whole entry, looked up) above
T2 sequence (P08684 whole entry): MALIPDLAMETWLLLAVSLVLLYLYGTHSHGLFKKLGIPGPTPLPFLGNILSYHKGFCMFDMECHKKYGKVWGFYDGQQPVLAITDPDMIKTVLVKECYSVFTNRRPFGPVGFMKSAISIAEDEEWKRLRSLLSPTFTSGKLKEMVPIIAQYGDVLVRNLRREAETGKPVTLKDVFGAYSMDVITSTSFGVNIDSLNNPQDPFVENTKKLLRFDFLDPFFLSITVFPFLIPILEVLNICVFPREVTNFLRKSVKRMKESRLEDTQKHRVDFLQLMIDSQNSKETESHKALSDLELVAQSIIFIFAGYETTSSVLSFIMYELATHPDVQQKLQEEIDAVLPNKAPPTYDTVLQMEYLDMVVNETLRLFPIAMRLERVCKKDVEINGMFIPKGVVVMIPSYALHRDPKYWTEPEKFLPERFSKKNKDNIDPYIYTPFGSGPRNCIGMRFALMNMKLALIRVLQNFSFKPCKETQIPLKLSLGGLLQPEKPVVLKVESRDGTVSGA
Cytochrome P450 2C9, sequence (P11712 whole entry): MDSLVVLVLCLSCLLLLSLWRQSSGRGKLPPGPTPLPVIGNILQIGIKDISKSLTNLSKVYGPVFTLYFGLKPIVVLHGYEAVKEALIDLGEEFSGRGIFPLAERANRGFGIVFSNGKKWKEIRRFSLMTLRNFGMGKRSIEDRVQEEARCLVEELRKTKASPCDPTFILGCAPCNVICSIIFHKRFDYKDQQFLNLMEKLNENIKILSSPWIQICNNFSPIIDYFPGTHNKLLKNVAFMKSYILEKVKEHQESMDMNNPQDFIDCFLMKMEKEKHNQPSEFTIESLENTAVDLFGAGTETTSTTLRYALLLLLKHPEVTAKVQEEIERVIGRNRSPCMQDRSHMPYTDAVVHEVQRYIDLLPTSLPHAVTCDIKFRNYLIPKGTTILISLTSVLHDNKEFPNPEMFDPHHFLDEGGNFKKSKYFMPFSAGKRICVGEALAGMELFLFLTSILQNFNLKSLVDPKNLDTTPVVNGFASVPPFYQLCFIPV
Cytochrome P450 2D6, sequence (P10635 whole entry): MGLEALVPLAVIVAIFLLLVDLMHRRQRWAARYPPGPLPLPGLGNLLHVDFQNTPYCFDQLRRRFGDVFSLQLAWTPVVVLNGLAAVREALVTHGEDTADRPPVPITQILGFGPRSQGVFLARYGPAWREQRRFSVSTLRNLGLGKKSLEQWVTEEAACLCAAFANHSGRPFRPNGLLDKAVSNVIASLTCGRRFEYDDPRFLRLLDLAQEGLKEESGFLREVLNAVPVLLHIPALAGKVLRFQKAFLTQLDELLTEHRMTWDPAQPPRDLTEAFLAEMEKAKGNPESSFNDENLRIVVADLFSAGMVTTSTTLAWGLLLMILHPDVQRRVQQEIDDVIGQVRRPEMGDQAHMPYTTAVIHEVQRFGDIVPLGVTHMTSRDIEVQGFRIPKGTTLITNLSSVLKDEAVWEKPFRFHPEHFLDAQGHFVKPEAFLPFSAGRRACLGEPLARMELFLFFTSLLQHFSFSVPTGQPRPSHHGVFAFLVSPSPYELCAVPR
Cytochrome P450 2C19, sequence (P33261 whole entry): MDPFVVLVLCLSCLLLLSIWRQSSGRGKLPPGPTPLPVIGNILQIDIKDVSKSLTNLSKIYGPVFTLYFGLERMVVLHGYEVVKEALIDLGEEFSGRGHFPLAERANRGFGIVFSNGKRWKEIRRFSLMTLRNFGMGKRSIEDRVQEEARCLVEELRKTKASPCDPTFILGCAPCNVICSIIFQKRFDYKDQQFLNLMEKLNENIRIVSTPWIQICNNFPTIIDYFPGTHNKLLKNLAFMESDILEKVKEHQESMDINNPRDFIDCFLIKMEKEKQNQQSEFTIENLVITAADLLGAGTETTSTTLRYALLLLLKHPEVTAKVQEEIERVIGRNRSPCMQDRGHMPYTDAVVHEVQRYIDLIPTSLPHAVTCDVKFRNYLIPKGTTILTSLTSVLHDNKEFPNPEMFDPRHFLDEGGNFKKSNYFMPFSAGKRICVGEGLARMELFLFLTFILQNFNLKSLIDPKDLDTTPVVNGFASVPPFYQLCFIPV

SMILES | pIC50 [1] | Ratio IC50 [2] | pIC50 (Nitric oxide synthase 3) | pIC50 (Nitric oxide synthase 1) | also measured
CNC(=N)NCCC[C@H](N)C(=O)O.Cl.Cl |  |  |  |  | Activity (Homo sapiens): 67%
CN1CCC(c2c[nH]c3cc(NC(=N)c4cccs4)ccc23)C1 (stereo unspecified) | 5.59 | 13 |  |  | 
Cl.Cl.N=C(Nc1ccc2c(C3CN4CCC3CC4)c[nH]c2c1)c1cccs1 (single isomer, unassigned; enantiomer 2) | 3.86 |  | 4.39 | 6.35 | IC50 (Cytochrome P450 1A2): Not Active; IC50 (Cytochrome P450 2C9): Not Active; pIC50 (Cytochrome P450 2C19): 4.30; pIC50 (Cytochrome P450 2D6): < 4.00; pIC50 (Cytochrome P450 3A4 [3]): 4.00; pIC50 (Cytochrome P450 3A4 [4]): < 4.00
CN1CCC[C@@H]1CCn1ccc2ccc(/N=C(\N)c3cccs3)cc21 |  | 225 |  |  | 
FC(F)(F)c1ccccc1-n1ccnc1 |  |  |  |  | Activity (Gerbillinae): 8%
N=C(Nc1ccc2c(C3CN4CCC3CC4)c[nH]c2c1)c1cccs1 (racemic) [listing 1 of 2 here] |  | 15 |  |  | 
N=C(Nc1ccc2c(C3CN4CCC3CC4)c[nH]c2c1)c1cccs1 (single isomer, unassigned; enantiomer 1) [listing 1 of 2 here] |  | 98 |  |  | 
N=C(Nc1ccc2c(C3CN4CCC3CC4)c[nH]c2c1)c1cccs1 (racemic) [listing 2 of 2 here] | 4.74 |  | 4.48 | 5.91 | 
CN1CC=C(c2c[nH]c3cc(NC(=N)c4cccs4)ccc23)CC1.Cl.Cl | 4.91 | 15 | 4.58 | 6.10 | pIC50 (Cytochrome P450 1A2; read-out: IC50): < 4.00; pIC50 (Cytochrome P450 2C9; read-out: IC50): 4.14; pIC50 (Cytochrome P450 2C19): 4.40; pIC50 (Cytochrome P450 2D6): 4.20; pIC50 (Cytochrome P450 3A4 [3]): 4.13; pIC50 (Cytochrome P450 3A4 [4]): < 4.00; Activity (Rattus norvegicus [5]): Dose-dependent effect; Activity (Rattus norvegicus [6]): 67%; inhibition [7]: inactive; inhibition [8]: inactive
N=C(Nc1ccc(CCNCc2cccc(Cl)c2)cc1)c1cccs1 |  |  |  |  | Activity (Gerbillinae): 44%
COC(=O)[C@@H](N)CCCNC(=N)N[N+](=O)[O-] | 6.08 | 1.2 | 6.17 | 6.16 | inhibition [9]: Dose-dependent effect; inhibition [10]: inactive
CN1CCC(c2c[nH]c3cc(NC(=N)c4cccs4)ccc23)CC1 |  | 78 | 4.97 | 6.92 | 
O=[N+]([O-])c1cccc2cn[nH]c12 [7-NITROINDAZOLE] |  |  |  |  | Activity (Gerbillinae): 22%
N=C(Nc1ccc2c(C3=CN4CCC3CC4)c[nH]c2c1)c1cccs1 | 5.08 | 6 |  | 5.82 | 
N=C(Nc1ccc2c(C3CN4CCC3CC4)c[nH]c2c1)c1cccs1 (single isomer, unassigned; enantiomer 1) [listing 2 of 2 here] | 4.28 |  | 4.63 | 6.28 | 
N=C(Nc1ccc2c(C3CN4CCC3CC4)c[nH]c2c1)c1cccs1 (single isomer, unassigned; enantiomer 2) |  | 309 |  |  | 

— ChEMBL document CHEMBL1833804, “Discovery of N-(3-(1-methyl-1,2,3,6-tetrahydropyridin-4-yl)-1H-indol-6-yl) thiophene-2-carboximidamide as a selective inhibitor of human neuronal nitric oxide synthase (nNOS) for the treatment of pain” (J Med Chem, 2011)
